HTRA1 inhibitor = HTRA1 serine protease inhibitors, primary screen, biochemical, fluorescence polarization, HTS | Q92743 | recombinant HTRA1, FP-rhodamine activity-based probe | inhibition, % at 5.96 µM | hit rate 0.5% among 340,000 | AID 504803, 2011; in the data active = inhibition above about 36%
PRMT1 inh = PRMT1 methyltransferase inhibitors, primary screen, biochemical, fluorescence polarization; Protein arginine N-methyltransferase 1 (Homo sapiens), Q99873; recombinant PRMT1, activity-based probe fluorescence polarization; inhibition, % at 2.79 µM; hit rate 1.3% among 370,000;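 active = inhibition above about 21% made by adding two undisclosed values, limit read from the data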
Target sequence (Q99873 whole entry, looked up): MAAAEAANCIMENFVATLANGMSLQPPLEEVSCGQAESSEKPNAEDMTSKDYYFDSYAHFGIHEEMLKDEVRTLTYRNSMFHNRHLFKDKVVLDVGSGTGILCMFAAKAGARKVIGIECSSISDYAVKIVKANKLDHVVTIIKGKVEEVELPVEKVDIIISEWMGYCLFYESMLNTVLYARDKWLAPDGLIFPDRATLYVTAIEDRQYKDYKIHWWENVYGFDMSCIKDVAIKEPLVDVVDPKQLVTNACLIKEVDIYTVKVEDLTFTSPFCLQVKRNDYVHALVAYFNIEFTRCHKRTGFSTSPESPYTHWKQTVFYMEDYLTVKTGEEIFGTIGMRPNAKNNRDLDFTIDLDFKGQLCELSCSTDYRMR
SIAE primary = human SIAE inhibitors, primary screen, biochemical, fluorescence polarization, FP-Rh probe, 1536-well HTS; Sialate O-acetylesterase (Homo sapiens), Q9HAT2; SIAE FP-Rh probe binding; inhibition, % at 9.66 µM; hit rate 0.69% among 370,000; AID 1053197, 2014;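 active = inhibition above a cutoff: mean of compounds within the control limits plus 3 SD of those, cut at about 17% in these data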
TCR-CD3 inh = inhibitors of human TCR-CD3 interaction, primary screen, biochemical, fluorescence, TAMRA-labeled TCR probe; T-cell receptor (TCR); inhibition, % at 9.4 µM; hit rate 0.37% among 360,000; AID 651800, 2012; in the data active = inhibition above about 19%;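 also: recombinant mutant TCR 2C K166C tagged with TAMRA read by polarization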
mABHD4 FP = ABHD4 inhibitors, primary screen, biochemical, fluorescence polarization, mouse; purified mABHD4, FP-Rh probe fluorescence polarization; inhibition, % at 8.92 µM; hit rate 0.54% among 370,000; AID 720543, 2013;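 active = inhibition exceeding the mean over every tested compound plus 3 SD, cut at about 30% in these data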
Target sequence (Q8VD66 whole entry, looked up): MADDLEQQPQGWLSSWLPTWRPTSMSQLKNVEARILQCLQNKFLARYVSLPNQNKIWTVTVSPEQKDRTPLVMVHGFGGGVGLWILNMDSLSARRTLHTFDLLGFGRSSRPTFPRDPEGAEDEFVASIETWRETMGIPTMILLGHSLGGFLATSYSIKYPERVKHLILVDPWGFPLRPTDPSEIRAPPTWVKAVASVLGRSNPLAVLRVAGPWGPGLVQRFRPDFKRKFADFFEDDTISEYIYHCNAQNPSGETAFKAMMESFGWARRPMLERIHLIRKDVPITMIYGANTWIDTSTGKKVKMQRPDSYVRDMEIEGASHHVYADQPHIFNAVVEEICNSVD
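Assay system: mABHD4 protein; medium: HEPES pH 7.0, NaCl, Pluronic buffer; dosing: 8.92 µM, single dose; schedule: 45 min + 60 min at 25 °C; signal: FP readout, ex 525 nm / em 598 nm; read-out: normalized percent inhibition of probe labeling; repeats: single replicate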
SIAE confirm = human SIAE inhibitors, retest, confirmation, biochemical, fluorescence polarization, FP-Rh probe, triplicate; inhibition, % at 9.66 µM; hit rate 13% among 2,300; SIAE FP-Rh activity-based probe; shares compounds with SIAE primary;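 active = mean inhibition of the replicates above the hit cutoff set in the primary screen, cut at about 17% in these data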;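 also: inhibitors lower polarization as more probe stays unbound to SIAE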
Of the large screens only hits and unclear results are named; the others gave an inactive call (follow-up assays come after a bar, where shown). Only some compounds are listed: those with a hit (about 2.5% of all), similar ones and a draw of the others.

C/C(=N\NC(=O)c1cc([N+](=O)[O-])cc([N+](=O)[O-])c1)c1ccco1	SIAE primary 18 | SIAE confirm inactive
Nn1c(SCc2cccc3ccccc23)nnc1-c1cc(-c2ccc(F)cc2)n[nH]1	none (no result: HTRA1 inhibitor, TCR-CD3 inh)
CC(=O)c1cccc(N(C(=O)c2ccco2)C(C(=O)NC2CCCCC2)c2ccc(C)o2)c1 (centres undefined)	SIAE primary 19.3 | SIAE confirm inactive
CCOC(=O)c1ccccc1NC(=O)COC(=O)CCC(=O)c1ccc(C)cc1	SIAE primary 19.8 | SIAE confirm inactive
COC(=O)c1cn(C)c2ccc(S(=O)(=O)N(C)C3CCCCC3)cc2c1=O	SIAE primary 20 | SIAE confirm inactive
O=C(NC(Cc1c[nH]c2ccccc12)C(=O)Nc1ccc(OC(F)(F)F)cc1)c1cccs1 (centres undefined)	none
COc1ccc(S(=O)(=O)N2CCCC2)cc1C(=O)O	SIAE primary 18 | SIAE confirm inactive
COc1ccc(CCN2C(=O)CC(C(N)=O)SC2=Nc2ccc(F)cc2)cc1OC (centres undefined)	SIAE primary 19.6 | SIAE confirm inactive
OCC1(CCc2ccccc2)CCCN(C/C=C/c2ccccc2)C1 (centres undefined)	SIAE primary 18.5 | SIAE confirm inactive
Oc1ccc(-c2nc3ccccc3s2)c(O)c1	none
CCOC(=O)N1CCN(C(=O)C[C@H]2C[C@@]3(C(=O)OC)C(=C[C@H](COCc4ccccc4)O[C@@H]3C)N(Cc3ccco3)C2=O)CC1	none (no result: HTRA1 inhibitor, TCR-CD3 inh)
CCOC(=O)CC[C@H]1CC[C@]2(CCCN(C(=O)c3ccno3)C2)O1	none (no result: HTRA1 inhibitor, TCR-CD3 inh)
O=C(c1ccco1)N1CCN(CCCCN2C(=O)c3ccccc3C2=O)CC1	none
CC[C@]12c3[nH]c4cc(-c5ccco5)ccc4c3CCN1C(=O)[C@@H](CC(=O)NCC13CC4CC(CC(C4)C1)C3)C[C@@H]2C(=O)N1CCN(C(=O)c2ccco2)CC1	SIAE primary 18 | SIAE confirm inactive
O=C(Nc1ccc(Nc2ccccc2)cc1)c1cc([N+](=O)[O-])ccc1Cl	SIAE primary 24 | SIAE confirm inactive
O=C(NC(=S)Nc1nc(-c2ccccc2)cs1)c1cccs1	none
CCCS(=O)(=O)N1CCCC(C(=O)NCCCN(C)Cc2ccccc2)C1 (centres undefined)	none
O=C(CN1C(=O)NC2(CCCC2)C1=O)N1CCCSC1=Nc1ccccc1	SIAE primary 23 | SIAE confirm 69
CC1=C(C(=O)O)N2C(=O)C(NC(=O)c3ccn(C)n3)C2SC1 (centres undefined)	none
CN(C)c1ccc(NC(=O)Nc2csc3ccccc23)cc1	SIAE primary 18 (no result: HTRA1 inhibitor) | SIAE confirm inactive
COc1ccc(-c2cc(-c3c(O)c(OC)c4occc4c3OC)[nH]n2)cc1OC	SIAE primary 19 | SIAE confirm inactive
COc1cc(C2c3c([nH]c(=O)[nH]c3=O)Nc3ccc4ccccc4c32)ccc1O (centres undefined)	SIAE primary 30 | SIAE confirm 37
COc1ccccc1/C=C1\SC(=S)N(CCC(=O)Nc2ccc(C(=O)O)c(O)c2)C1=O	none
CCCCOc1ccc(C(=O)NC2CCCCN(Cc3ccccc3C)C2=O)cc1 (centres undefined)	none (no result: HTRA1 inhibitor, TCR-CD3 inh)
C1=C(CCNc2ncnc3c2[nH]c2ccccc23)CCCC1	SIAE primary 23.2 | SIAE confirm 22.4
O=C1CCCC(O)=C1N=Nc1cccc(C(=O)O)c1	SIAE primary 21.1 | SIAE confirm inactive
CCn1c(C)cc(/C=C2\NC(=O)N(CC(=O)Nc3cccc(C)c3)C2=O)c1C	none
CN(Cc1ccccc1Br)C(=O)CN1C(=O)NC2(CCCCCC2)C1=O	SIAE primary 19 | SIAE confirm inactive
C=CCNc1nc(NCc2cccc(OC)c2)c2sc(-c3ccccc3)cc2n1	SIAE primary 20 (no result: HTRA1 inhibitor) | SIAE confirm inactive
CC(Sc1ncnc2ccccc12)C(=O)Nc1ccc2c(c1)OCCO2 (centres undefined)	SIAE primary 23.7 | SIAE confirm inactive
Cc1ccc(-n2c(SCC(=O)Nc3ccccc3-c3ccccc3)nnc2-c2cnccn2)cc1	none (no result: HTRA1 inhibitor, TCR-CD3 inh)
C=CCC12C=C(OC)C(=O)C(C1=O)C(c1ccc(OC)cc1)C2C (centres undefined)	none (no result: HTRA1 inhibitor, TCR-CD3 inh)
CN1CCN(c2ccc(S(=O)(=O)N3CCCCC3)cn2)CC1	none
COC(=O)c1[nH]c2ccc(Cl)cc2c1NC(=O)CN1CCC(C(N)=O)CC1	SIAE primary 21.6 (no result: HTRA1 inhibitor) | SIAE confirm inactive
CCCOC(=O)c1c(NC(=O)CCC(=O)O)sc2c1CCCCC2	none
C#CCNC(=O)C[C@H]1C[C@@]2(C(=O)OC)C(=C[C@H](C(C)(C)C)O[C@@H]2C)N(Cc2cccc3ccccc23)C1=O	none (no result: HTRA1 inhibitor, TCR-CD3 inh)
C=CCOc1ccccc1CNc1ccccc1C	SIAE primary 20 | SIAE confirm inactive
COCCNc1nc(NCCOc2ccccc2Cl)c2sc(-c3ccccc3)cc2n1	SIAE primary 20.0 (no result: HTRA1 inhibitor) | SIAE confirm 25.9
CC(=O)O[C@H]1[C@H](OC(C)=O)C[C@]2(OC(C)=O)C[C@H]1OC2=O	none (no result: HTRA1 inhibitor, TCR-CD3 inh)
Nc1sc(-c2ccccc2)cc1C(=O)NCCc1c[nH]c2ccccc12	SIAE primary 26 (no result: HTRA1 inhibitor) | SIAE confirm inactive
CC(=O)Nc1nc2ncccn2c1-c1ccc(F)c(F)c1	none (no result: HTRA1 inhibitor, TCR-CD3 inh)
CCOc1ccccc1NC(=O)N1CCc2ccccc2C1	SIAE primary 18 | SIAE confirm inactive
COc1ccccc1NCCC(=O)OCC(=O)NCc1ccco1	SIAE primary 26.9 | SIAE confirm inactive
CCN1/C(=C\C=C(C(C)=O)C(C)=O)Sc2ccccc21	none
Cc1ccc(Nc2c(-c3ccccc3)nc3cnccn23)cc1	none
COCCSc1nnc(NC(=O)c2ccc3c(c2)OCO3)s1	SIAE primary 18 | SIAE confirm inactive
COc1cc(CNc2ccc(N3CCOCC3)cc2)ccc1OCC(=O)NC(C)(C)C	SIAE primary 19.1 | SIAE confirm inactive
COc1cc(CNc2ccc(CNc3ncn[nH]3)cc2)ccc1OCC(=O)NC(C)(C)C	none
COc1ccc(S(=O)(=O)N2CCCCCC2)cc1C(=O)N1CCN(c2ccccc2O)CC1	SIAE primary 20 | SIAE confirm inactive
Cc1ccc(-c2cc[n+](Cc3ccccc3)cc2)cc1	none
CCc1cc(/C(Cc2ccccn2)=N\O)c(O)cc1O	SIAE primary 19 | SIAE confirm 22
Cc1ccccc1CN1CCCCC(NC(=O)c2cc(-c3ccccc3)no2)C1=O (centres undefined)	none (no result: HTRA1 inhibitor, TCR-CD3 inh)
O=C1c2ccccc2C(=O)c2cc(N3CCCCC3)ccc21	SIAE primary 22 | SIAE confirm 42
C[C@H](NC(=O)OCc1ccccc1)P(=O)(O)O	none (no result: HTRA1 inhibitor, TCR-CD3 inh)
COc1ccc(OC)c(NC(=O)O[C@@H]2CC[C@@]34CCCN3C(=O)CCC[C@H]4C2)c1	none (no result: HTRA1 inhibitor, TCR-CD3 inh)

High-throughput results as filed in PubChem.
